Screening results deposited in PubChem BioAssay by several laboratories.
In the library only some 2% were active in any assay of this set; here they are far more common.
VLA-4 inh – inhibition in a human VLA-4 binding assay. P13612. inhibition, % (about 7 µM as worked out from the volumes in the protocol). 330,000 tested, 0.2% active. VLA-4 expressing cells, ligand binding flow cytometry; in the data active means inhibition above about 50%
FGF22 binding – FGF22 (human) thermal shift binding; recombinant FGF22 thermal shift, SYPRO orange fluorescence; percent of sucrose octasulfate shift, DMSO zero; activity (Tm shift, normalised), % at 9.99 µM; 340,000 tested, 1.5% active; AID 651658;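 active means mean Tm shift, scaled 0 neutral to 100 positive control, at about 1.3% or above, every replicate too, limit read from the data; inconclusive means no clear call, values can overlap the other calls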
DAGLB inhibitor – blocks human DAGLB lipase activity; HEK293T DAGLB membrane lysate, EnzChek fluorogenic substrate; 340,000 tested, 0.059% active; AID 504411; Q8NCG7; inhibition, % at 5.17 µM; in the data active means inhibition above about 34%
ABCB6 inh MLPCN – blocks the human ABCB6 transporter; fluorescence ratio to DMSO, % at 10 µM; 360,000 tested, 0.19% active; AID 602162; K562-ABCB6 porphyrin accumulation, flow cytometry, 1 h; active compounds read low;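 active means fluorescence ratio to DMSO below 75%, the collection mean minus 3 SD; inconclusive means too few cells collected in the well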;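 further: signal is porphyrin accumulated inside mitochondria; lower ratio means ABCB6 inhibition with less porphyrin fluorescence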
Target sequence (Q9NP58 whole entry, looked up): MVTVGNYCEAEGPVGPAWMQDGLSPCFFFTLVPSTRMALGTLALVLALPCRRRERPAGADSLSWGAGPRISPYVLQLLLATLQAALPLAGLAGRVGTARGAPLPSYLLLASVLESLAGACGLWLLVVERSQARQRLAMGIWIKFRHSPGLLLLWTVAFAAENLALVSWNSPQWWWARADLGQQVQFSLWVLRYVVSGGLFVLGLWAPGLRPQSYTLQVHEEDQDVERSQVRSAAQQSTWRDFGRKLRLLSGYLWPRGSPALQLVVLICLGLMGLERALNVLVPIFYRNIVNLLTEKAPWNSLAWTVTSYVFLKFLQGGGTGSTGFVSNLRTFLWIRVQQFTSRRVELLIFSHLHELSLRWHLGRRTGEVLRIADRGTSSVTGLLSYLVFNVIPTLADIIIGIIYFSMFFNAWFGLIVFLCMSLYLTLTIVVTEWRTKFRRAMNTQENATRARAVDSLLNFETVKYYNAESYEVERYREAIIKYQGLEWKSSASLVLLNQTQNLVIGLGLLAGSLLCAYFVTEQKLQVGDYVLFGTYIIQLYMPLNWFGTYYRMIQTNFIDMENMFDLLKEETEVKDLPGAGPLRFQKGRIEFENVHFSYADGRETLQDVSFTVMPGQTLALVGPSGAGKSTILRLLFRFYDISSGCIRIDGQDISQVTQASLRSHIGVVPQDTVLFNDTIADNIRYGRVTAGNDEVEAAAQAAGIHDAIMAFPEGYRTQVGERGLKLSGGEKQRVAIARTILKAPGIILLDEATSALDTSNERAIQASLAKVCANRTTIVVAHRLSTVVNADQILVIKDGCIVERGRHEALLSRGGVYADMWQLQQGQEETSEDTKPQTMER
Granule exo inh – blocks lytic granule exocytosis. TALL-104 LAMP-1 surface exposure, flow cytometry; cells stimulated with thapsigargin and PMA. inhibition, % at 10 µM. 360,000 tested, 0.66% active. AID 651702;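 active means inhibition above about 55%, limit read from the data; inconclusive means no clear call, values can overlap the other calls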
MT1-MMP act inh – MT1-MMP (human) activation inhibition; P50281; GFP/RFP ratio change, % at 20 µM; HT1080 RFP-PRO-GFP cells, GFP/RFP ratio fluorescence, overnight; percent of plate control window, DMSO zero; 360,000 tested, 0.061% active;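 active means GFP/RFP ratio change of at least 30% with cell ATP level not reduced by more than half and red fluorescence within 50% of control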
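Assay system: HT1080 RFP-PRO-GFP cells | Dosing: 20 µM single dose, 1% DMSO | Incubation: Cells overnight before dosing, compound overnight, 37 °C, 5% CO2 | Evaluation: GFP/RFP fluorescence ratio | Control set: DMSO-only wells and HT1080 RFP-L50D-GFP cell wells as references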
A number is an active result.

O=C(C[C@@H]1CC[C@H](NC(=O)C2CC2)[C@H](CO)O1)NCC1CC1 was read as FGF22 binding inactive.
Screening COc1ccccc1S(=O)(=O)Nc1ccc2c(c1)OC[C@H](C)NC[C@@H](C)[C@@H](OC)CN(C)C2=O returned FGF22 binding inactive.
Screening COc1ccc(S(=O)(=O)Nc2ccc3c(c2)C(=O)N([C@@H](C)CO)C[C@@H](C)[C@H](CN(C)C(=O)NC(C)C)OCCCC[C@@H](C)O3)cc1 returned FGF22 binding inactive.
CC1(C)CC(=O)c2cnc3c(C#N)cnn3c2C1 was read as VLA-4 inh inactive, FGF22 binding 44, DAGLB inhibitor inactive, ABCB6 inh MLPCN inactive, Granule exo inh inactive and MT1-MMP act inh inactive.
Screening CCCCN1C(=O)C(=O)N(CC(=O)NC2CCCc3ccccc32)C1=O (centres undefined) returned VLA-4 inh inactive, FGF22 binding 44, DAGLB inhibitor inactive, ABCB6 inh MLPCN inactive, Granule exo inh inactive and MT1-MMP act inh inactive.
For O=C1c2ccccc2C(=O)N1Cc1ccco1 the results were VLA-4 inh inactive, DAGLB inhibitor inactive, ABCB6 inh MLPCN inactive, Granule exo inh inactive and MT1-MMP act inh inactive.
`COc1cc(C(=O)c2ccccc2Cl)c([N+](=O)[O-])cc1OC` gave VLA-4 inh inactive, FGF22 binding 43.6, DAGLB inhibitor inactive, ABCB6 inh MLPCN inactive, Granule exo inh inactive and MT1-MMP act inh inactive.
For CC(C)NC(=O)Nc1ccc2c(c1)C(=O)N([C@H](C)CO)C[C@H](C)[C@H](CN(C)Cc1ccc3c(c1)OCO3)OCCCC[C@@H](C)O2 the results were FGF22 binding inactive.
Screening O=C(O)C(Cc1ccccc1)NS(=O)(=O)c1ccc(Cl)cc1 (centres undefined) returned VLA-4 inh inactive, FGF22 binding inactive, DAGLB inhibitor inactive, ABCB6 inh MLPCN inactive, Granule exo inh inactive and MT1-MMP act inh inactive.
CCOc1cc2c(cc1OC)C(c1cccc([N+](=O)[O-])c1)NCC2 (centres undefined) was read as VLA-4 inh inactive, FGF22 binding 43.2, DAGLB inhibitor inactive, ABCB6 inh MLPCN inactive, Granule exo inh inactive and MT1-MMP act inh inactive.
C[C@H]1CN([C@@H](C)CO)C(=O)CCCn2cc(nn2)CO[C@H]1CN(C)Cc1cccc2c1OCCCO2 was read as FGF22 binding inactive.
O=C(/C=C/c1ccco1)OCC(=O)c1ccc(OC(F)F)cc1 was read as VLA-4 inh inactive, FGF22 binding inactive, DAGLB inhibitor inactive, ABCB6 inh MLPCN inactive, Granule exo inh inactive and MT1-MMP act inh inactive.
Screening CCSc1nc2ccccc2c(=O)n1Cc1ccc(F)cc1 returned VLA-4 inh inactive, FGF22 binding 43.6, DAGLB inhibitor inactive, ABCB6 inh MLPCN inactive, Granule exo inh inactive and MT1-MMP act inh inactive.
O=C(c1ccncc1)N1C[C@@H]2[C@H](c3ccccc31)[C@H](CO)N2C(=O)Nc1ccccc1Cl was read as FGF22 binding inactive.
`Cc1ccc(C(=O)NCc2ccc3c(c2)OCO3)o1` gave VLA-4 inh inactive, FGF22 binding inactive, DAGLB inhibitor inactive, ABCB6 inh MLPCN inactive, Granule exo inh inactive and MT1-MMP act inh inactive.
Cc1ccccc1NC(=O)Nc1ccc2c(c1)C(=O)N(C)[C@@H]1CC[C@H](CC(=O)O)O[C@H]1CO2 was read as FGF22 binding inactive.
`CN(C)CCCNC(=O)c1cc2sc3ccccc3c2s1` gave VLA-4 inh inactive, FGF22 binding 44, DAGLB inhibitor inactive, ABCB6 inh MLPCN inactive, Granule exo inh inactive and MT1-MMP act inh inactive.
For O=C(NC[C@@H]1N[C@@H](CO)[C@H]1c1ccc(C2=CCCCC2)cc1)c1cccc(F)c1 the results were FGF22 binding inactive.
`COc1ccc(-[n+]2c(C)cc(/C=C3\Sc4ccccc4N3C)cc2C)cc1` gave VLA-4 inh inactive, FGF22 binding inactive, DAGLB inhibitor inactive, ABCB6 inh MLPCN inactive, Granule exo inh 60.9 and MT1-MMP act inh inactive.
For CCOC(=O)N1CCN(C(=O)C2CCN(S(=O)(=O)c3cc(OC)ccc3OC)CC2)CC1 the results were VLA-4 inh inactive, FGF22 binding 43, DAGLB inhibitor inactive, ABCB6 inh MLPCN inactive, Granule exo inh inactive and MT1-MMP act inh inactive.
CCOC(=O)c1ccc(NC(=O)C2CC(=O)N=C(N)S2)cc1 (centres undefined) was read as VLA-4 inh inactive, FGF22 binding 43.3, DAGLB inhibitor inactive, ABCB6 inh MLPCN inactive, Granule exo inh inactive and MT1-MMP act inh inactive.
`O=C(NC(=S)Nc1ccc(Cc2ccncc2)cc1)c1ccccc1F` gave VLA-4 inh inactive, FGF22 binding 44, DAGLB inhibitor inactive, ABCB6 inh MLPCN inactive, Granule exo inh inactive and MT1-MMP act inh inactive.
`C[C@@H]1CCCCO[C@@H](CN(C)CC2CCCCC2)[C@@H](C)CN([C@@H](C)CO)C(=O)c2cc(N(C)C)ccc2O1` gave FGF22 binding inactive.
Screening CCC(=NCCc1ccc(OC)c(OC)c1)c1ccccc1O returned VLA-4 inh inactive, FGF22 binding inactive, DAGLB inhibitor inactive, ABCB6 inh MLPCN inactive, Granule exo inh inconclusive and MT1-MMP act inh inactive.
Screening Cc1ccc(C(=O)Nc2c(C)n(C)n(-c3ccccc3)c2=O)cc1 returned VLA-4 inh inactive, FGF22 binding 43.9, DAGLB inhibitor inactive, ABCB6 inh MLPCN inactive, Granule exo inh inactive and MT1-MMP act inh inactive.
Screening Cc1cccc(CS(=O)(=O)c2ncc(Cl)c(C(=O)NCc3ccccc3)n2)c1 returned VLA-4 inh inactive, FGF22 binding inactive, DAGLB inhibitor inactive, ABCB6 inh MLPCN inactive, Granule exo inh inactive and MT1-MMP act inh inactive.
For CCCCCCC(=O)N(O)C1CC(=O)N(c2ccc(Cl)cc2)C1=O (centres undefined) the results were VLA-4 inh inactive, FGF22 binding inactive, DAGLB inhibitor inactive, ABCB6 inh MLPCN inactive, Granule exo inh 72 and MT1-MMP act inh inactive.
CN(C)S(=O)(=O)c1cccc(NC(=O)COC(=O)/C=C/c2ccc(Br)o2)c1 was read as VLA-4 inh inactive, FGF22 binding inactive, DAGLB inhibitor inactive, ABCB6 inh MLPCN inactive, Granule exo inh inactive and MT1-MMP act inh inactive.
Screening C/C(=N\Nc1cc(C)nc(NCc2ccccc2)n1)c1cccc([N+](=O)[O-])c1 returned VLA-4 inh inactive, FGF22 binding inactive, DAGLB inhibitor inactive, ABCB6 inh MLPCN inactive, Granule exo inh 94 and MT1-MMP act inh inactive.
`CC1(C)CC(=O)C(=Cc2cn(CCC#N)nc2-c2ccc(Cl)cc2)C(=O)C1` gave VLA-4 inh inactive, FGF22 binding inactive, DAGLB inhibitor inactive, ABCB6 inh MLPCN inactive, Granule exo inh 74 and MT1-MMP act inh inactive.
For COc1ccc2c3c(n(C)c2c1)[C@H](CO)N(C(=O)c1ccc(F)cc1)CC31CN(C(=O)c2ccc(F)cc2)C1 the results were FGF22 binding inactive.
Screening COc1ccc(C)cc1S(=O)(=O)N(C)CC(=O)N1CCC(C(N)=O)CC1 returned VLA-4 inh inactive, FGF22 binding 43, DAGLB inhibitor inactive, ABCB6 inh MLPCN inactive, Granule exo inh inactive and MT1-MMP act inh inactive.
